The list is not random: actives were taken first. Their share in the collection is about 4.7%.
SKN-1 inh: C. elegans SKN-1 inhibition. C. elegans VP596 Pgst-4::GFP/RFP ratio, acrylamide-induced, 24 h. inhibition, % at 21.8 µM. actives 0.49% (n = 360,000). AID 624304;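 active means interference check ratio from 0.5 to 1.5 plus GFP to RFP signal ratio inhibition reaching or exceeding a fixed threshold, cut at about 30% in these data, passing the limit was not always enough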
MPTP block: permeability transition pore inhibition; inhibition, % at 10 µM; actives 1.4% (n = 360,000); isolated mouse mitochondria, Ca2+ swelling absorbance, 30 min; AID 602449;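 active means inhibition of 50% or more, scaled per plate between neutral and stimulator controls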;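 further: 0% = DMSO wells given calcium and 100% = 1 mM EGTA wells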
ADAM17 inh: inhibits human ADAM17; P78536; recombinant ADAM17, EDANS/DABCYL FRET peptide cleavage; inhibition, % at 6.95 µM; actives 0.83% (n = 370,000);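 active means inhibition above the mean of compounds lying between control limits plus 3 SD, set per campaign, cut at about 8.5% in these data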;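 further: 0% = DMSO-only wells as the low control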
ADAM10 inh: inhibitors of human ADAM10. inhibition, % at 7 µM. recombinant ADAM10, EDANS/DABCYL FRET peptide cleavage, 3 h. actives 0.62% (n = 370,000). AID 720582;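 active means inhibition above a per-campaign cutoff equal to the mean of compounds falling between control-based bounds plus 3 SD, cut at about 20% in these data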;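 further: 0% = DMSO wells while the 100% control is not disclosed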
Target sequence (O14672 214-748 limits assumed): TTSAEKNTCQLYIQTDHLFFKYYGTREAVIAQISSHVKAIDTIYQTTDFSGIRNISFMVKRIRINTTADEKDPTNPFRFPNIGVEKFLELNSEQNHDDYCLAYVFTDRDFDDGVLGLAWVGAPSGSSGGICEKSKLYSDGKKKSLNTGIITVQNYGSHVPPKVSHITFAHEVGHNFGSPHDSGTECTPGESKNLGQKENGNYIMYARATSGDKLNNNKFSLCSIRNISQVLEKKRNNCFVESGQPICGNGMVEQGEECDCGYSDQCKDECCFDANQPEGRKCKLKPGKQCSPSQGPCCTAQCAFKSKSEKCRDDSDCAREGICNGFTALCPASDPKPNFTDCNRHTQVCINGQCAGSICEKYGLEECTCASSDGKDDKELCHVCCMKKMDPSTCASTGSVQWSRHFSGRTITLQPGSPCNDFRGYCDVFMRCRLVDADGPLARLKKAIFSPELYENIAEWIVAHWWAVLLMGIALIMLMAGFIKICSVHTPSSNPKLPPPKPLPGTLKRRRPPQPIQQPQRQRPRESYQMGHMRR
MT1-MMP act inh: MT1-MMP (human) activation inhibition; AID 651647; HT1080 RFP-PRO-GFP cells, GFP/RFP ratio fluorescence, overnight; percent of plate control window, DMSO zero; P50281; GFP/RFP ratio change, % at 20 µM; actives 0.061% (n = 360,000);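 active means GFP/RFP ratio change of at least 30% with cell ATP level not reduced by more than half and red fluorescence within 50% of control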
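Assay system: HT1080 RFP-PRO-GFP cells. Benchmarks: DMSO vehicle wells and RFP-L50D-GFP reporter cell wells. Times: overnight cell settling, then overnight compound exposure, 37 °C, 5% CO2. Compound: 20 µM single dose, 1% DMSO. Read-out basis: GFP/RFP fluorescence ratio.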
GRIN3A LBD mod: NR3A (human) ligand-binding domain modulation; AID 1259313; NR3A LBD differential scanning fluorimetry, Tm shift; 0% = protein alone, 100% = glycine-bound protein; actives 2.5% (n = 340,000); Tm shift relative to glycine control, % at 25 µM;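 active means melting temperature shift of at least 10% of the positive control shift, at one fixed dose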
ADAM10 confirm: human ADAM10 inhibition, confirmation; shares compounds with ADAM10 inh; ADAM10 QFRET peptide cleavage, EDANS fluorescence; inhibition, % at 6.95 µM; actives 1% (n = 2,100); AID 743208;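 active means inhibition above about 20% chosen separately for each screening run, limit read from the data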;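 further: 0% = DMSO wells and 100% = marimastat wells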
ADAM17 counter: counter-screen for ADAM10 exosite inhibitors: inhibitors of human ADAM17. inhibition, % at 6.95 µM. shares compounds with ADAM10 inh. AID 743214. ADAM17 QFRET peptide cleavage, EDANS fluorescence. actives 0.5% (n = 2,100);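 active means mean triplicate inhibition above the solvent-only control wells' mean plus 3 SD, cut at about 12% in these data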;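 further: 0% = DMSO wells and 100% = marimastat wells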
ADAM10 ctr: ADAM10 inhibition, counter-screen for ADAM17 exosite hits; shares compounds with ADAM17 inh; recombinant ADAM10, EDANS/DABCYL FRET peptide cleavage, 3 h; inhibition, % at 6.95 µM; actives 47% (n = 2,900);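 active means mean inhibition over the triplicate runs exceeds the activity threshold set in the earlier primary screen, cut at about 20% in these data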;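 further: 0% = DMSO wells and 100% = marimastat wells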
ADAM17 confirm: confirmation of inhibitors of human ADAM17; shares compounds with ADAM17 inh; recombinant ADAM17, EDANS/DABCYL QFRET peptide cleavage; inhibition, % at 6.95 µM; actives 65% (n = 2,900); AID 743257;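 active means mean inhibition across replicates above the hit cutoff set in the primary screen, cut at about 8.5% in these data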;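 further: 0% = DMSO wells and 100% = marimastat wells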
* hit, by the source's call; x = no result shown.

SMILES | SKN-1 inh | MPTP block | ADAM17 inh | ADAM10 inh | MT1-MMP act inh | GRIN3A LBD mod | ADAM10 confirm | ADAM17 counter | ADAM10 ctr | ADAM17 confirm
CCOC(=O)C1CCN(C(=O)c2ccccc2NC(=O)c2ccc(Cl)cc2)CC1 | 6.3 | -2.1 | -3.3 | 0.1 | 2.2 | -5.5 | x | x | x | x
CCOc1ccc(-c2ncncc2-c2ccccc2OC)c(O)c1 | 2.2 | 1.0 | -3.4 | 2.8 | -0.3 | -7.1 | x | x | x | x
CC(=O)c1ccc(NC(=O)C2=CC(c3ccc4c(c3)OCO4)=NS(=O)(=O)N2C)cc1 | 9.9 | 3.3 | 3.6 | 6.2 | 8.5 | -5.6 | x | x | x | x
COc1cc(OC)cc(C(=O)Nc2ccc(-n3cnnn3)c(C)c2)c1 | 8.5 | 16.8 | -4.8 | 2.5 | 4.4 | -1.1 | x | x | x | x
COc1cc2c(cc1OC)[C@@H](NC(=O)c1ccc(C(F)(F)F)cc1)[C@H](OCc1ccccc1)C2 | -8.6 | 4.8 | 1.8 | -8.8 | 3.7 | -0.7 | x | x | x | x
N#Cc1c(Cl)nc(N/N=C/c2ccccc2)c(Cl)c1Cl | -0.9 | 0.2 | 9.1* | 22.8* | 0.9 | -1.5 | 30.6* | 15.0* | -121.0 | -23.6
C=CC[C@@H](CC(=O)N[C@@H](CO)Cc1ccccc1)C(=O)N[C@H](COC(=O)[C@@H](CC=C)CC(=O)OC(C)(C)C)Cc1c[nH]c2ccccc12 | 6.3 | -0.9 | 8.7* | 26.5* | -10.5 | -0.7 | 4.3 | 0.5 | 39.0* | 18.5*
COc1ccc(-c2ccc(CN3C(C(C)C)C(=O)N(Cc4cn(Cc5ccco5)nn4)CCS3(=O)=O)cc2)cc1OC (configuration not stated) | -3.2 | -2.7 | 10.2* | 11.5 | -1.3 | x | x | x | 15.7 | 14.3*
CCCc1ccc(-c2cc(NC(=O)CSc3n[nH]c(N)n3)n(-c3ccccc3)n2)cc1 | 13.2 | 1.7 | 9.8* | 28.9* | 4.6 | 18.1* | 3.5 | 1.6 | 29.2* | 11.8*
COC(=O)c1ccc(CSc2nc3c(c(=O)n2-c2ccc(C)cc2)SCC3)o1 | -6.6 | -0.6 | 11.8* | 19.4 | 2.7 | -3.2 | x | x | 12.2 | 5.8
CCOP(=O)(OCC)C(Nc1ccccn1)c1ccccc1 (configuration not stated) | 1.4 | 0.7 | 2.6 | 7.0 | 4.6 | -4.5 | x | x | x | x
COc1cc(/C=N/NC(=O)COc2ccc(Cl)cc2)ccc1OS(=O)(=O)c1ccc(C)cc1 | -0.1 | 6.4 | 11.1* | 27.0* | -2.0 | 11.7* | 14.5 | 3.7 | 51.2* | 33.9*
COC(=O)c1c(-c2cccc3ccccc23)csc1NC(=O)Cc1ccc(OC)c(OC)c1 | -25.5 | 2.2 | 10.3* | 17.4 | -24.4 | 1.0 | x | x | 13.8 | 10.1*
COc1cccc(NC(=O)CN2C(=O)CSc3ccc(S(=O)(=O)N4CCOCC4)cc32)c1 | -6.1 | -1.6 | 3.8 | 3.2 | 3.1 | -0.5 | x | x | x | x
COc1ccc(NC(=O)CN(Cc2ccccc2)S(C)(=O)=O)c(OC)c1 | 1.5 | -0.9 | -6.7 | -6.2 | -0.3 | -0.5 | x | x | x | x
C[C@@H](NC(=O)c1nc[nH]c1C(=O)NCc1ccc(CNC(=O)OC(C)(C)C)cc1)c1ccccc1 | -3.4 | 0.3 | 17.3* | 45.0* | 0.9 | -7.6 | 3.8 | 0.9 | 21.6* | 15.9*
CON1C(=O)CN(C(C)=O)C1c1ccc(Cl)cc1Cl (configuration not stated) | 3.9 | -0.1 | -1.6 | 2.5 | x | -1.1 | x | x | x | x
Cc1ccccc1NC(=S)NCCC(c1ccccc1)c1ccccc1 | 14.8 | 0.5 | 15.8* | 36.6* | 1.4 | -6.7 | 7.3 | 2.7 | 8.1 | 7.2
CCN(CC)CCOc1cccc(C(C)C)c1 | -3.2 | -0.9 | 0.4 | 1.9 | -1.6 | -0.2 | x | x | x | x
O=C(CN(c1cccc(Br)c1)S(=O)(=O)c1ccccc1)N/N=C/c1cc([N+](=O)[O-])ccc1O | -0.9 | 26.4 | 16.2* | 26.8* | 2.1 | 13.5* | 2.7 | 1.2 | 28.1* | 16.7*
O=[N+]([O-])c1cccnc1N1CCC(c2cc(-c3ccc(Cl)cc3Cl)n[nH]2)CC1 | -0.8 | -6.1 | 11.3* | 30.0* | 5.5 | 3.9 | 7.5 | 2.1 | 31.0* | 16.7*
CCc1cc(-c2nnn(CCC3COCCO3)c2CC)cc(CC)c1-c1cn(Cc2ccc3ccccc3c2)nn1 (configuration not stated) | -10.3 | 0.6 | 3.5 | 9.1 | -7.0 | x | x | x | x | x
O=C(Cn1cnc([N+](=O)[O-])c1)Nc1cc(Oc2ccc(Cl)cc2Cl)cc([N+](=O)[O-])c1 | 0.7 | 5.3 | 9.5* | 23.2* | -4.7 | 12.4* | 6.6 | 3.5 | 33.2* | 17.3*
Cc1ccc(S(=O)(=O)N/N=C/c2cccc3nccnc23)cc1 | -0.2 | 1.9 | 8.8* | 5.9 | -8.1 | 1.8 | x | x | 17.6 | 8.2
C#CCN(C[C@@H]1[C@@H](OC(=O)NCc2ccccc2F)[C@@H](OC(=O)NCc2ccccc2F)Cn2c(=O)ccc(=O)n21)S(=O)(=O)c1ccc(C)cc1 | -9.6 | 0.4 | 9.4* | 24.4* | -11.4 | x | 6.0 | 0.7 | 22.1* | 11.7*
O=C(COC(=O)CCCOc1ccc(Cl)cc1Cl)Nc1cccc(Cl)c1 | -2.6 | 1.3 | 12.8* | 23.0* | 1.2 | 8.7 | 9.2 | 4.1 | 37.7* | 20.2*
O=C(Nc1ccccc1C(=O)OCC(=O)N1CCc2ccccc2C1)c1ccco1 | -11.3 | -7.7 | -4.5 | -18.0 | 3.2 | -2.5 | x | x | x | x
Cc1cc(F)ccc1C(O)c1ncc(-c2cccc(OCc3ccccc3)c2)[nH]1 (configuration not stated) | 10.0 | 2.7 | 9.7* | 29.4* | 8.5 | x | 11.6 | 3.6 | 38.7* | 20.2*
COc1ccccc1CCC(=O)OCC(=O)Nc1cccc(S(=O)(=O)N2CCOCC2)c1 | -3.6 | -0.2 | 2.1 | -4.2 | -1.3 | 0.9 | x | x | x | x
Cc1ccc(NC(=O)COC(=O)CC2CC3CCC2C3)cc1S(=O)(=O)N1CCOCC1 (configuration not stated) | 10.0 | 0.1 | 12.4* | 23.3* | -0.6 | -5.0 | 0.9 | 0.2 | 10.6 | 8.0
